Measurements published in the EternaBench riboswitch data.

Tested on: MS2 coat protein
Test: apparent Kd, MS2 coat protein; higher = weaker binding; RNA-MaP array; FMN 200 µM where present
In short: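 The apparent Kd comes from binding curves fitted cluster by cluster, filtered, and summarised as a median. Those curves followed SNAP-549-labelled MS2 coat protein from 0.7 or 1.5 nM, doubling to 3 µM, on Illumina sequencing-chip clusters where stalled E. coli RNA polymerase had transcribed the designs, without and then with constant ligand. The buffer was 100 mM Tris-HCl pH 7.5, 80 mM KCl, 4 mM MgCl2, BSA, DTT, yeast tRNA and Tween-20, and green signal was normalised to red-channel RNA signal and control-cluster median Fmax.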

[1] = designed as: OFF switch for flavin mononucleotide, no ligand
[2] = ligand present: flavin mononucleotide, designed as: OFF switch for flavin mononucleotide
[3] = designed as: ON switch for flavin mononucleotide, no ligand
[4] = ligand present: flavin mononucleotide, designed as: ON switch for flavin mononucleotide

Row | Sequence | apparent Kd [1] [nM] | apparent Kd [2] [nM] | apparent Kd [3] [nM] | apparent Kd [4] [nM]
1 | GCAUGACAAAGUCAUGCAAUACGAACAUGAGGAUCACCCAUGUAGGAUAUGCUACUCAAAGAGUAGCAGAAGGACAUGUGUCUU | 33.2 | 182 |  | 
2 | AAAGUGUGAGGAUAUCCGGGACUGGGCCGGGAGGUUCGGAAGGAGAAGGCACAUGAGGAUCACCCAUGUAACGG | 59.3 | 44.3 |  | 
3 | CUCACUCCAAAGAGCGCGUCUGCCUGAGAAGGGUGCUAAUUAAUUACAUGAGGAUCACCCAUGUCACAGGAUAUCAGGGUCGCU |  |  | 622 | 230
4 | CCCGCGAUGUCAGGAUAUAGUCGGAGGUGCAGACUAGAAGGGACAUGAGGAUCACCCAUGUGCGUGAAAAUUUGAAACCCAGGU | 46.5 | 164 |  | 
5 | ACCUUACAUGAGGAUCACCCAUGUUAGGAUAUCUCGCCUGCACAAACACAGCGCAGGCAGAGAAGGGACGCGGG | 28.2 | 35 |  | 
6 | GGAUUACAUGAGGAUCACCCAUGUGAGGAUAUCGAUGUCCUAGGUCAAGUGCGGGACUCGAGAAGGCACUUGGA | 52.4 | 28.9 |  | 
7 | UGGUACAUGGGAGGAUAUCAUGUGGACACAUGAGGAUCACCCAUGUCGAUGGAGACAUCGGAGAUUGAGAAGGCCCAUGUACCU |  |  | 390 | 12.7
8 | GCAGCGUAUGUAGGAUAUCGGUCAGUUUCUGAUCGAGAAGGACAUGAGGAUCACCCAUGUAUAUUCUAGCGUGAGCUAGGCUGC | 18.2 | 25.5 |  | 
9 | CUUUUAUUGGUCCAUUUUUUCUACAUGAGGAUCACCCAUGUGCAGGAUAUCGUGAUUAUUAUCAACGAGAAGGGCAGAUUCACG | 29.8 | 78.4 |  | 
10 | UUACCUUAUGAGAAGGCGGUCAUGAAACAUGAUCGAGGAUAUCAUGUAAACAUGAGGAUCACCCAUGUAUGGGUAUUAUGGUAG |  |  | 303 | 52
11 | UGAAUGGUGAUAGGAUAUACAUGAGGAAUCCUCGUAGAAGGAUCACGACAUGAGGAUCACCCAUGUAGCCGUCCGUAGACGGCC |  |  | 227 | 470
12 | GUAGCUAUCGGAGGAUAUUCAUACCGGAUACGGACAUGAGGAUCACCCAUGUCGCGAAAGCGUUGGGAGAAGGCCGAUAGCUAC |  |  | 89.2 | 20.4
13 | AGUGACUACGUAGGAUAUUAAAUCAUGUACUACAUGAGGAUCACCCAUGUUAAUUUAACAUCAGCUGAGAAGGACGUGGUCACA |  |  | 20.6 | 11.6
14 | ACCCUGUCAGGAUAUCCUGCUGUGCGGCCUCUGUAUUCAAGGGAGAAGGGACAUGAGGAUCACCCAUGUAUGAG | 40.6 | 47.5 |  | 
15 | GUCAGCUCGUGAGGAUAUACAACACGGCUUCGGCAGUGUAUUAAGAUCACAUGAGGAUCACCCAUGUAGAAGGCACGAGCUGAU | 13.9 | 200 |  | 
16 | GGAAUGUCGGGAGGAUAUCCAAAUGUAUACAUAGGAGAAGGCCCGCACAUGAGGAUCACCCAUGUAAUAACGCGUGGCAUCAAC | 82.8 | 119 |  | 
17 | GCGUACAUAUCAGGAUAUCAUAUUAUUGUUUUACUCAGUGUAUACAUGAGGAUCACCCAUGUUCUUGAGAAGGGAUAUGUACGC | 8.22 | 9.91 |  | 
18 | AUCACAGCCACAGGAUAUCCACAUGAGGAUCACCCAUGUUACCGAAGGGUAGGAGAAGGGUGGCGCUCGUUGCGGACGAUGAAU |  |  | 121 | 15.1
19 | CUAUGCGGAAUAGGAUAUUCAUUCAUGAGGAUAGAAGAAGGGUUACAUGAGGAUCACCCAUGUAUACACAUGAGGAUCCCUUAC | 162 | 181 |  | 
20 | UUAGAAUUGCAAGGAUAUCUAAUUUAGAUAGUAAGAGAAGGUGCUUUAUAGUUACAUGAGGAUCACCCAUGUUUUUUUGUUUAU |  |  | 35.1 | 27.3
21 | CAGCGAAAGUAGAAGGCAGUACUGAUACAGUACUGAGGAUAUACAUGAGGAUCACCCAUGUACAAAAGCUGGAAAUAAAUAAAA | 6.56 | 6.81 |  | 

Row | Sequence | apparent Kd [1] [nM] | apparent Kd [2] [nM] | apparent Kd [3] [nM] | apparent Kd [4] [nM]
22 | AAUAUGUGAGGAUAUAUCCACCGCGUAGGCUCGCGGUGACAAUAGAAGGUACAUGAGGAUCACCCAUGUAGGGA | 67.7 | 36.9 |  | 
23 | ACUAGGCGAGGAUAUACAUGCUUAACGCAGGAAAAGCUGCGACAUGAGGAUCACCCAUGUAGAAGGCGCAAAUA | 15.7 | 115 |  | 
24 | GGGUUCAUGUAAGGAUAUGUAUUGUUAAUCGGAGCAGAAGGUACAUGAGGAUCACCCAUGUCAACCUAGAGCAGGGCUUUUUAG | 27 | 110 |  | 
25 | UGUUGUAUUACAGGAUAUCUAUUAGAUUUAUUUAGAGAAGGGUAUUCACAUGAGGAUCACCCAUGUAUAUACGAGGAAGUUGUG |  |  | 57 | 58.6
26 | AGAUCGAGUGUGAGGAUAUUGACCGGACGACCCAUCGAGAAGGCACAUGAGGAUCACCCAUGUGAUUCGGCUCA | 17.7 | 26.4 |  | 
27 | AACAGUAGAGGAUAUACAUGAGGAUCACCCAUGUGAGAAUUACGUGGCGUACCACGAAGUAGAAGGCUACUGGA | 61.3 | 302 |  | 
28 | UUAUUUAUACAAGGAUAUCUAUUGUUAAUACGACUUACAUGAGGAUCACCCAUGUUUUUAUGUUUAGAGAAGGUGUAUUUUCAG |  |  | 41.4 | 31.8
29 | GGAAUAGCAUGAGGAUAUGCUGGAGUUUAGACAGCAGAAGGCAUGUCAUAAGACAUGAGGAUCACCCAUGUAAUUACAAUACCA |  |  | 102 | 11.7
30 | UCGUGAAGGACAGGAUAUGGACAUGAGGAUCACCCAUGUACAUGGGAAUAUAUACUGAAUUUAUACUAGAAGGGUUACAUAAAU | 27.4 | 16.7 |  | 
31 | ACAUGAUACAAGAAGGAUGUAUUUGAUUUGAUCAUAGGAUAUUGUUAUAUUGUUUACUCUAAUAACAUGAGGAUCACCCAUGUA |  |  | 7.04 | 6.95
32 | AGAAAACAUGAGGAUCACCCAUGUGAGGAUAUCGAUGUCCAAGCCCGGGUGCGGGACUCGAGAAGGCACUUGGG | 55.7 | 36.8 |  | 
33 | GUUCUUCCUGUAAGGAUAUCCAUGUAUCAAUUUAUGGAGAAGGUACAUGAGGAUCACCCAUGUCACCCGCGUUA | 20.9 | 50.7 |  | 
34 | GGCUGGUGACAGCAUCCAUCAAAACAUGAGGAUCACCCAUGUAGAAGGCUGUACGGUUACCGUACAGAGGAUAUACAAUGAUGU | 14 | 23.9 |  | 
35 | GGGCCAACAUGAGGAUCACCCAUGUAGGAUAUCGCUAUUGUAAUCAUGAAACAUGAUUACAAUAGCGAGAAGGACAUAUGCAAA | 7 | 7.7 |  | 
36 | AUCGGGUCAGGAUAUUGUUAGUUUAGUUGUUUGUAUUAGUUCGAGAAGGGACAUGAGGAUCACCCAUGUGGUAA | 58.4 | 73.2 |  | 
37 | GACUCGGGUGCAGGAUAUCCGCCGGAUCGCAGUGGAGAAGGGCGCCAAGCGAACAUGAGGAUCACCCAUGUAUCGGAGUUGAAC |  |  | 56.9 | 10.4
38 | GGAUAGGACAGAGGAUAUACGUACUAGAGAUACUAGCAAAAUUUCCUCACAUGAGGAUCACCCAUGUAGAAGGCUGUCCUAUCG | 21.4 | 563 |  | 
39 | AUCAGCUCCUCAGGAUAUACAUCACUGCUUCGGCAGUGUAUUAAGAUCACAUGAGGAUCACCCAUGUAGAAGGGAGGAGCUGAU | 29.5 | 336 |  | 
40 | CGGUCUUGCAACUAUUUGUUUCACAUGAGGAUCACCCAUGUCAGAAGGAGGUGCAUAUAUUAGACCUAGGAUAUGACGUGUAAA | 9.79 | 28.4 |  | 
41 | CGAGUGAUAGGAUAUACACCUUUUCAGAACAUGUGGCUGUUACAUGAGGAUCACCCAUGUAGAAGGAUCAAGCG | 65.8 | 66.3 |  | 
